Tests used:
Mus musculus [1] = assay: Antagonism of apomorphine induced climbing was determined in female swiss -Webster mice after (po) administration of 5 mg/kg; format: functional
Procedure, shortened: (§1)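 Female Swiss-Webster mice (about 20 g) were fasted about 24 h, then given test compound or vehicle ip or po (N = 20 per group). Vehicle was 0.5% w/w hydroxypropylmethylcellulose with 0.1% w/w Tween 80 in water. After 30 min, mice received apomorphine HCl 1.25 mg/kg sc. At 13 min, each mouse was watched for 1 min; score was mean of highest and lowest rung of 27. Groups were compared with vehicle by Student's t-test.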

Mus musculus [2] = assay: Antagonism of apomorphine induced climbing was determined in female swiss -Webster mice after (p.o.) +SKF525A administration of 10 mg/kg; format: functional; settings: route oral; procedure, shortened: as §1
Mus musculus [3] = assay: Antagonism of apomorphine induced climbing was determined in female swiss -Webster mice after (p.o.) +SKF525A administration of 5 mg/kg; format: functional; settings: route oral; procedure, shortened: as §1
Mus musculus [4] = assay: Antagonism of apomorphine induced climbing was determined in female swiss -Webster mice after (ip) administration of 5 mg/kg; format: functional; procedure, shortened: as §1
Mus musculus [5] = assay: Antagonism of apomorphine induced climbing was determined in female swiss -Webster mice after (ip) administration of 40 mg/kg; format: functional; procedure, shortened: as §1
Mus musculus [6] = assay: Antagonism of apomorphine induced climbing was determined in female swiss -Webster mice after (ip) administration of 2.5 mg/kg; format: functional; procedure, shortened: as §1
Mus musculus [7] = assay: Antagonism of apomorphine induced climbing was determined in female swiss -Webster mice after (po) administration of 40 mg/kg; format: functional; procedure, shortened: as §1
Mus musculus [8] = assay: Antagonism of apomorphine induced climbing was determined in female swiss -Webster mice after (p.o.) +SKF525A administration of 2.5 mg/kg; format: functional; settings: route oral; procedure, shortened: as §1
Mus musculus [9] = assay: Antagonism of apomorphine induced climbing was determined in female swiss -Webster mice after (p.o.) +SKF525A administration of 40 mg/kg; format: functional; settings: route oral; procedure, shortened: as §1
Mus musculus [10] = assay: Antagonism of apomorphine induced climbing was determined in female swiss -Webster mice after (po) administration of 2.5 mg/kg; format: functional; procedure, shortened: as §1
Mus musculus [11] = assay: Antagonism of apomorphine induced climbing was determined in female swiss -Webster mice after (po) administration of 10 mg/kg; format: functional; procedure, shortened: as §1
Mus musculus [12] = assay: Antagonism of apomorphine induced climbing was determined in female swiss -Webster mice after (p.o.) +SKF525A administration of 20 mg/kg; format: functional; settings: route oral; procedure, shortened: as §1
Mus musculus [13] = assay: Antagonism of apomorphine induced climbing was determined in female swiss -Webster mice after (ip) administration of 20 mg/kg; format: functional; procedure, shortened: as §1
[14] = target: D(2) dopamine receptor (Rattus norvegicus) (UniProt P61169); assay: Binding affinity at dopamine receptor D2 from rat by spiropiperidone displacement.
Procedure, shortened: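 D2 receptor binding was read as % displacement of spiropiperidone, with test compound at 1000 nM unless stated otherwise. IC50 values used at least five concentrations per compound in triplicate. Each value is the mean of two replicate experiments differing by 5% or less.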

Mus musculus [15] = assay: Antagonism of apomorphine induced climbing was determined in female swiss -Webster mice after (ip) administration of 10 mg/kg; format: functional; procedure, shortened: as §1
Mus musculus [16] = assay: Antagonism of apomorphine induced climbing was determined in female swiss -Webster mice after (po) administration of 20 mg/kg; format: functional; procedure, shortened: as §1
[17] = Number of animals showing dyskinesias was determined in haloperidol sensitized 4 cebus monkeys after (po) administration of 40 mg/kg; format: functional
Procedure, shortened: (§2)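 Adult female and male Cebus monkeys sensitized with oral haloperidol 1 mg/kg once per week until dyskinetic reactions occurred. Test drug given orally (2 mL/kg) in 0.5% w/w hydroxypropylmethylcellulose with 0.1% w/w Tween 80 in distilled water, at least 2 weeks between treatments. Two observers watched continuously for 6-7 h, recording reaction type and severity every 30 min. Score is monkeys with dyskinesias/monkeys tested.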

[18] = Number of animals showing dyskinesias was determined in haloperidol sensitized 2cebus monkeys after (po) administration of 20 mg/kg; format: functional; procedure, shortened: as §2
Mus musculus [19] = assay: Antagonism of apomorphine induced climbing was determined in female swiss -Wbster mice after (ip) administration of 80 mg/kg; format: functional; procedure, shortened: as §1
Mus musculus [20] = assay: Antagonism of apomorphine induced climbing was determined in female swiss -Wbster mice after (ip) administration of 20 mg/kg; format: functional; procedure, shortened: as §1
Mus musculus [21] = assay: Antagonism of apomorphine induced climbing was determined in female swiss -Wbster mice after (ip) administration of 40 mg/kg; format: functional; procedure, shortened: as §1
[22] = Number of animals showing dyskinesias was determined in haloperidol sensitized 2 cebus monkeys after (po) administration of 80 mg/kg; format: functional; procedure, shortened: as §2
Mus musculus [23] = assay: Antagonism of apomorphine induced climbing was determined in female swiss -Wbster mice after (po) administration of 80 mg/kg; format: functional; procedure, shortened: as §1
[24] = Number of animals showing dyskinesias was determined in haloperidol sensitized 5 cebus monkeys after (po) administration of 10 mg/kg; format: functional; procedure, shortened: as §2
[25] = Number of animals showing dyskinesias was determined in haloperidol sensitized 12 cebus monkeys after (po) administration of 20 mg/kg; format: functional
Procedure, shortened: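 Adult male and female Cebus monkeys were sensitized with haloperidol 1 mg/kg po weekly until dyskinesias appeared. Test drug was given po (2 mL/kg) in HPMC/Tween 80 vehicle, with at least 2 weeks between treatments. Two observers watched continuously for 6-7 h, recording reaction type and severity every 30 min. Result is number of monkeys showing dyskinesias over number tested.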

[26] = Number of animals showing dyskinesias was determined in haloperidol sensitized 2 cebus monkeys after (po) administration of 40 mg/kg; format: functional; procedure, shortened: as §2
Mus musculus [27] = assay: Antagonism of apomorphine induced swimming was determined in female swiss -Wbster mice after (ip) administration of 10 mg/kg; format: functional
D(2) dopamine receptor = D(2) dopamine receptor (Rattus norvegicus, UniProt P61169); assay: Inhibition of spiropiperidone binding at dopamine receptor D2 of rat.
Mus musculus [28] = assay: Antagonism of apomorphine induced swimming was determined in female swiss -Wbster mice after (ip) administration of 40 mg/kg; format: functional
Mus musculus [29] = assay: Antagonism of apomorphine induced climbing was determined in female swiss -Wbster mice after (ip) administration of 10 mg/kg; format: functional; procedure, shortened: as §1
Mus musculus [30] = assay: Antagonism of apomorphine induced swimming was determined in female swiss -Wbster mice after (ip) administration of 20 mg/kg; format: functional
Mus musculus [31] = assay: Antagonism of apomorphine induced swimming was determined in female swiss -Wbster mice after (ip) administration of 80 mg/kg; format: functional
Mus musculus [32] = assay: Antagonism of apomorphine induced swimming was determined in female swiss -Wbster mice after (po) administration of 80 mg/kg; format: functional
[33] = Number of animals showing dyskinesias was determined in haloperidol sensitized 6 cebus monkeys after (po) administration of 10 mg/kg; format: functional; settings: dose 20 mg/kg; in the assay text read “20 mg/kg” for “10 mg/kg”; procedure, shortened: as §2
Mus musculus [34] = assay: Antagonism of apomorphine induced swimming was determined in female swiss -Webster mice after (po) administration of 20 mg/kg; format: functional
Mus musculus [35] = assay: Antagonism of apomorphine induced swimming was determined in female swiss -Webster mice after (po) administration of 80 mg/kg; format: functional
Mus musculus [36] = assay: Antagonism of apomorphine induced swimming was determined in female swiss -Webster mice after (po) administration of 40 mg/kg; format: functional
Mus musculus [37] = assay: Antagonism of apomorphine induced swimming was determined in female swiss -Webster mice after (po) administration of 10 mg/kg; format: functional
Procedure, shortened: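 Female Swiss-Webster mice (~20 g), food-deprived ~24 h, N = 20 per group; oral dosing in 0.5% w/w hydroxypropylmethylcellulose with 0.1% w/w Tween 80 in water. Apomorphine given; mice placed in a circular tank (5.5 cm water, room temperature) with marks 180° apart. Each 180° swim counted, observed via overhead mirrors; group score derived from swim counts.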

Mus musculus [38] = assay: Antagonism of apomorphine induced swimming was determined in female swiss -Webster mice after (ip) administration of 10 mg/kg; format: functional
[39] = Number of animals showing dyskinesias was determined in haloperidol sensitized cebus monkey after (po) administration of 10 mg/kg; format: functional; procedure, shortened: as §2
Mus musculus [40] = assay: Antagonism of apomorphine induced swimming was determined in female swiss -Webster mice after (ip) administration of 20 mg/kg; format: functional
Mus musculus [41] = assay: Antagonism of apomorphine induced swimming was determined in female swiss -Webster mice after (ip) administration of 40 mg/kg; format: functional
Mus musculus [42] = assay: Antagonism of apomorphine induced swimming was determined in female swiss -Webster mice after (ip) administration of 5 mg/kg; format: functional
Mus musculus [43] = assay: Antagonism of apomorphine induced swimming was determined in female swiss -Webster mice after (ip) administration of 2.5 mg/kg; format: functional

D(2) dopamine receptor, sequence (P61169 whole entry): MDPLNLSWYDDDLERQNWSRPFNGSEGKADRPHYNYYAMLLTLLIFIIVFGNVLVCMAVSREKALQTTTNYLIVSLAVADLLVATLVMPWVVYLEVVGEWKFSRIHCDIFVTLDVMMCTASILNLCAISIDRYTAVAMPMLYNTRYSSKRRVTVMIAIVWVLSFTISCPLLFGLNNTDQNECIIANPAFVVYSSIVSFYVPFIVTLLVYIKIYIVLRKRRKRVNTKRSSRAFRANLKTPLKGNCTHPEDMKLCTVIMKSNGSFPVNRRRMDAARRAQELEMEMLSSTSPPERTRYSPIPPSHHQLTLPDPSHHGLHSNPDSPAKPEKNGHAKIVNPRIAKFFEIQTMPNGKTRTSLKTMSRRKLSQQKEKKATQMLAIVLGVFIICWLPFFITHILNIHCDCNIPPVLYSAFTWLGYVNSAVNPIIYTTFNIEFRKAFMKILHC
D(2) dopamine receptor (Rattus norvegicus), sequence (P61169 whole entry): as above

| SMILES | Activity (Mus musculus [4]) | Activity (Mus musculus [5]) | Activity (Mus musculus [6]) | Activity (Mus musculus [13]) | % displacement of spiropiperidone [14] [%] | Activity (Mus musculus [15]) | Activity (Mus musculus [19]) | Activity (Mus musculus [20]) | Activity (Mus musculus [21]) | Activity (Mus musculus [27]) | IC50 (D(2) dopamine receptor) [nM] | Activity (Mus musculus [28]) | Activity (Mus musculus [29]) | Activity (Mus musculus [30]) | further results |
| --- | --- | --- | --- | --- | --- | --- | --- | --- | --- | --- | --- | --- | --- | --- | --- |
| CN1CCN(C2=Nc3ccccc3Oc3ccccc32)CC1 | 13 | 3 | 19 | 0 | 27 | 2 |  |  |  |  |  |  |  |  | Activity (Mus musculus [1]): 13; Activity (Mus musculus [2]): 24; Activity (Mus musculus [3]): 19; Activity (Mus musculus [7]): 3; Activity (Mus musculus [8]): 25; Activity (Mus musculus [9]): 19; Activity (Mus musculus [10]): 19; Activity (Mus musculus [11]): 10; Activity (Mus musculus [12]): 18; Activity (Mus musculus [16]): 3 |
| OCCOCCN1CCN(C2=Nc3cc(F)ccc3Sc3ccccc32)CC1 |  |  |  |  | 34 |  | 6 | 16 | 14 |  |  |  |  |  | No of monkeys [17]: 0; No of monkeys [18]: 0; No of monkeys [22]: 0 |
| OCCOCCN1CCN(C2=Nc3ccc(F)cc3Sc3ccccc32)CC1 |  |  |  |  |  |  | 2 | 9 | 8 | 1 | 560 | 8 | 14 | 1 | Activity (Mus musculus [23]): 23; No of monkeys [24]: 1; No of monkeys [25]: 3; No of monkeys [26]: 0; Activity (Mus musculus [31]): 18; Activity (Mus musculus [32]): 2 |
| OCCOCCN1CCN(C2=Nc3ccc(O)cc3Sc3ccccc32)CC1 |  |  |  |  |  |  |  | 5 | 0 | 5 | 166 | 31 | 27 | 17 | No of monkeys [33]: 5 |
| CN1CCN(C2=Nc3ccc(F)cc3Sc3ccccc32)CC1 |  |  |  |  |  |  | 1 | 13 | 5 |  | 963 |  | 18 |  | Activity (Mus musculus [34]): 2; Activity (Mus musculus [35]): 9; Activity (Mus musculus [36]): 3; Activity (Mus musculus [37]): 1 |
| COC(CO)CN1CCN(C2=Nc3ccccc3Sc3ccccc32)CC1 (stereo unspecified) | 19 | 1 | 21 | 2 |  | 8 |  |  |  |  | 755 |  |  |  | Activity (Mus musculus [38]): 6; No of monkeys [39]: 2; Activity (Mus musculus [40]): 22; Activity (Mus musculus [41]): 32; Activity (Mus musculus [42]): 2; Activity (Mus musculus [43]): 0 |
